Results as given in ChEMBL document CHEMBL3352121, “Modulation of Activity Profiles for Largazole-Based HDAC Inhibitors through Alteration of Prodrug Properties” (ACS Med Chem Lett, 2014).
Active and inactive are the calls of the source. The rule behind the calls is not given here.

System: HCT-116
Test: In vivo inhibition of HDAC in tumor of human HCT116 cells xenografted nu/nu mouse assessed as increase in histone hyperacetylation at 50 mg/kg, ip after 4 to 24 hrs by immunoblotting method
Assay type: functional, organism-based
Set-up: dose 50 mg/kg
Outline: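 HCT116 xenograft mice were dosed intraperitoneally at 10 or 50 mg/kg. Tumors were excised after 4, 12 and 24 h, n = 2. Histone hyperacetylation in tumor tissue was assessed by immunoblotting.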

With `CC(C)[C@@H]1NC(=O)[C@]2(C)CSC(=N2)c2csc(n2)CNC(=O)C[C@@H](/C=C/CCSSCC/C=C/[C@@H]2CC(=O)NCc3nc(cs3)C3=N[C@@](C)(CS3)C(=O)N[C@@H](C(C)C)C(=O)O2)OC1=O` the inhibition was “Active”.
